Experimental data as given in ChEMBL document CHEMBL4020842, “Discovery of N1-(4-((7-Cyclopentyl-6-(dimethylcarbamoyl)-7 H-pyrrolo[2,3- d]pyrimidin-2-yl)amino)phenyl)- N8-hydroxyoctanediamide as a Novel Inhibitor Targeting Cyclin-dependent Kinase 4/9 (CDK4/9) and Histone Deacetlyase1 (HDAC1) against Malignant Cancer” (J Med Chem, 2018).
Activity calls are given as the source filed them. The rule behind the calls is not given here.

How the values were obtained:
A549 [1] = experiment: Induction of apoptosis in human A549 cells assessed as reduction in Bcl2 protein expression after 48 hrs by Western blot method; type: functional, cell-based
How it was run: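 Cells were treated with or without compound and control for 48 h, then lysed. Bcl-2 and cleaved caspase 3 were assessed by Western blot.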

Hep 3B2 [2] = experiment: Induction of apoptosis in human Hep3B cells assessed as live cells at 1 uM after 48 hrs by annexin V-FITC/propidium iodide staining based flow cytometry (reference value: 97.9%); type: functional
NCI-H460 [3] = experiment: Induction of apoptosis in human NCI-H460 cells assessed as live cells at 5 uM after 48 hrs by annexin V-FITC/propidium iodide staining based flow cytometry (reference value: 97.3%); type: functional
T47D [4] = experiment: Downregulation of Cyclin-D1 protein expression in human T47D cells after 48 hrs by Western blot method; type: functional, cell-based
How it was run: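 Treated cells were lysed and CDK4 and cyclin D1 protein levels were assessed by Western blot.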

MDA-MB-231 [5] = experiment: Cell cycle arrest in human MDA-MB-231 cells assessed as decrease in S-phase at 625 nM after 24 hrs by propidium iodide staining based flow cytometry; type: functional
How it was run: (§1)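 Cells were exposed for 24 h to a range of concentrations (625 nM, 2.5 and 10 µM), with DMSO vehicle as control. They were then stained with propidium iodide and analysed by flow cytometry to obtain the percentages of cells in G0/G1, S and G2 phases.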

T47D [6] = experiment: Induction of apoptosis in human T47D cells assessed as live cells at 5 uM after 48 hrs by annexin V-FITC/propidium iodide staining based flow cytometry (reference value: 85.3%); type: functional
A549 [7] = experiment: Induction of apoptosis in human A549 cells assessed as live cells at 10 uM after 48 hrs by annexin V-FITC/propidium iodide staining based flow cytometry (reference value: 92.7%); type: functional
MDA-MB-231 [8] = experiment: Induction of apoptosis in human MDA-MB-231 cells assessed as early apoptotic cells at 5 uM after 48 hrs by annexin V-FITC/propidium iodide staining based flow cytometry (reference value: 0.4%); type: functional
HepG2 [9] = experiment: Induction of apoptosis in human HepG2 cells assessed as necrotic cells at 5 uM after 48 hrs by annexin V-FITC/propidium iodide staining based flow cytometry (reference value: 2.32%); type: functional
Histone deacetylase 1 [10] = target: T1, Histone deacetylase 1 (Homo sapiens, UniProt Q13547); experiment: Inhibition of HDAC1 in human NCI-H460 cells assessed as increase in acetylated-histone H3 level at 1 to 5 uM after 48 hrs by Western blot method; type: cell-based
T1 sequence (Q13547 whole entry): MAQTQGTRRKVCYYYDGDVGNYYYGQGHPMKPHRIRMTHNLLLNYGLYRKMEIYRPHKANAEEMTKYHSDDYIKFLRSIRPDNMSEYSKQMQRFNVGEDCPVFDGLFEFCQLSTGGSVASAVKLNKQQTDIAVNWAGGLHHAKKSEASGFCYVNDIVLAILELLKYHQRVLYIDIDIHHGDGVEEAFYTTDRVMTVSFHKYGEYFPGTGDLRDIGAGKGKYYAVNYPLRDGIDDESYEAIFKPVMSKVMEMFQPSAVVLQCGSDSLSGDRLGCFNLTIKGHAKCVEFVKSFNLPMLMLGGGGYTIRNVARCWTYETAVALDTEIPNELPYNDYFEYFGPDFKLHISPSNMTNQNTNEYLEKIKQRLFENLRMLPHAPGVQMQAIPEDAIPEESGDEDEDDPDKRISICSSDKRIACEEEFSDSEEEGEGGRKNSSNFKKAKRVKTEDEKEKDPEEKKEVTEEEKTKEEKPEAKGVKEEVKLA

NCI-H460 [11] = experiment: Induction of apoptosis in human NCI-H460 cells assessed as early apoptotic cells at 1 uM after 48 hrs by annexin V-FITC/propidium iodide staining based flow cytometry (reference value: 0.11%); type: functional
Histone deacetylase 1 [12] = target: T1, Histone deacetylase 1; experiment: Inhibition of HDAC1 in human MDA-MB-231 cells assessed as increase in p53 phosphorylation at Ser15 residue at 1 to 5 uM after 48 hrs by Western blot method; type: cell-based
MDA-MB-231 [13] = experiment: Induction of apoptosis in human MDA-MB-231 cells assessed as early apoptotic cells at 10 uM after 48 hrs by annexin V-FITC/propidium iodide staining based flow cytometry (reference value: 0.4%); type: functional
A549 [14] = experiment: Cell cycle arrest in human A549 cells assessed as accumulation at G0/G1 phase at 625 nM after 24 hrs by propidium iodide staining based flow cytometry; type: functional; how it was run: as §1
T47D [15] = experiment: Induction of apoptosis in human T47D cells assessed as live cells at 10 uM after 48 hrs by annexin V-FITC/propidium iodide staining based flow cytometry (reference value: 85.3%); type: functional
HepG2 [16] = experiment: Cell cycle arrest in human HepG2 cells assessed as accumulation at G2 phase at 2.5 to 10 uM after 24 hrs by propidium iodide staining based flow cytometry; type: functional; how it was run: as §1
NCI-H460 [17] = experiment: Induction of apoptosis in human NCI-H460 cells assessed as reduction in Bcl2 protein expression after 48 hrs by Western blot method; type: functional, cell-based
How it was run: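 Cells were treated with or without test agent, alongside a control, for 48h. They were then lysed and analysed by Western blot for Bcl-2 protein and cleaved caspase 3.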

MDA-MB-231 [18] = experiment: Cell cycle arrest in human MDA-MB-231 cells assessed as accumulation at G2 phase at 2.5 to 10 uM after 24 hrs by propidium iodide staining based flow cytometry; type: functional; how it was run: as §1
CDK4/CDK9 (Homo sapiens) = CDK4/CDK9 (Homo sapiens) (UniProt P11802+P50750); experiment: Inhibition of CDK4/CDK9 in human Hep3B cells assessed as reduction in Rb phosphorylation at Ser807/811 residues at 1 uM after 48 hrs by Western blot method; type: cell-based
CDK4/CDK9 (Homo sapiens), sequence (P11802 whole entry, looked up): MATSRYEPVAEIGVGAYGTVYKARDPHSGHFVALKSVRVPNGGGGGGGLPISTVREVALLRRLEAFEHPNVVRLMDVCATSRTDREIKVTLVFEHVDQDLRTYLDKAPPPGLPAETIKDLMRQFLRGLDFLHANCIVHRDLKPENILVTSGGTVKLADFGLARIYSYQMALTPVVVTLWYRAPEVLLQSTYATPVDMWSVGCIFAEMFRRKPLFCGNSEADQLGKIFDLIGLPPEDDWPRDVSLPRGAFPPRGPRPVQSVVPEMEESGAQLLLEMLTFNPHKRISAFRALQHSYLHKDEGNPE
CDK4/CDK9 (Homo sapiens), sequence (P50750 whole entry, looked up): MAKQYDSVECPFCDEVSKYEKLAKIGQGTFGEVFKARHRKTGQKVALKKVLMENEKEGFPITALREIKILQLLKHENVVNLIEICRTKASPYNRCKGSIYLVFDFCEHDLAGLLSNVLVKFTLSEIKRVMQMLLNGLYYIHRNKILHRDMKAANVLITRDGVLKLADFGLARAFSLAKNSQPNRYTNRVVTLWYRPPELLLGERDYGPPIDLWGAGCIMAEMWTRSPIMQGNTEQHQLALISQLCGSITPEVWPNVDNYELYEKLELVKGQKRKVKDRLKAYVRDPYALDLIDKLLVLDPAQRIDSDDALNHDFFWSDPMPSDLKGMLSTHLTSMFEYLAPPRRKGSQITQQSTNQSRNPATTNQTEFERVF

Aurora kinase A = Aurora kinase A (Homo sapiens, UniProt O14965); experiment: Inhibition of recombinant human full length C-terminal 6His-tagged Aurora-A expressed in baculovirus infected sf21 cells using kemptide substrate in presence of [gamma33P]ATP after 10 mins by scintillation counting method
Aurora kinase A, sequence (O14965 whole entry): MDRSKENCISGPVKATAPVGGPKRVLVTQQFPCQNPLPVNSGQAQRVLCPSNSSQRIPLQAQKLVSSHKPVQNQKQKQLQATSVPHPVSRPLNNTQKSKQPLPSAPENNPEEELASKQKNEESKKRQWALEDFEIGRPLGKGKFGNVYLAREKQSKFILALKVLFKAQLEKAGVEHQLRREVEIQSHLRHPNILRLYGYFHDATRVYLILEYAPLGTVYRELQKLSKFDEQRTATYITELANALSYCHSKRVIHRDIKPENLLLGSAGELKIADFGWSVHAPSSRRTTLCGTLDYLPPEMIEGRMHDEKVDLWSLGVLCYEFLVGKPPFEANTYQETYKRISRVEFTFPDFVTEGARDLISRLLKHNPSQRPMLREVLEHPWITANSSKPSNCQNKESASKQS

[19] = Lipophilicity, log D of the compound at pH 7.4 by HPLC based shake flask method; type: physicochemical; settings: buffer
Hep 3B2 [20] = experiment: Induction of apoptosis in human Hep3B cells assessed as early apoptotic cells at 10 uM after 48 hrs by annexin V-FITC/propidium iodide staining based flow cytometry (reference value: 1.91%); type: functional
HepG2 [21] = experiment: Induction of apoptosis in human HepG2 cells assessed as early apoptotic cells at 10 uM after 48 hrs by annexin V-FITC/propidium iodide staining based flow cytometry (reference value: 0.3%); type: functional
[22] = target: Aurora kinase B/Inner centromere protein (Homo sapiens, UniProt Q96GD4); experiment: Inhibition of recombinant human full length C-terminal His6-tagged Aurora B//N-terminal GST-tagged INCENP (821-end residues) expressed in baculovirus infected sf21 cells using AKRRRLSSLRA substrate in presence of [gamma33P]ATP after 10 mins by scintillation counting method
Aurora kinase B/Inner centromere protein, sequence (Q96GD4 whole entry): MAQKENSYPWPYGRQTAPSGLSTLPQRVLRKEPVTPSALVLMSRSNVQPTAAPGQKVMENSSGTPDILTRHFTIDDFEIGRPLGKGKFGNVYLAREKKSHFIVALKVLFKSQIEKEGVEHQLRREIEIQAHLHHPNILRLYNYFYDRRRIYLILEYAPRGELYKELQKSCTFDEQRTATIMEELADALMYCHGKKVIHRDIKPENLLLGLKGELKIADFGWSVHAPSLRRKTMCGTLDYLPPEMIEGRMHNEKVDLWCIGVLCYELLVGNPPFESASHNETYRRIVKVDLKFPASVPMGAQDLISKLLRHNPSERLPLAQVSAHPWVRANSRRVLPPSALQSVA
Aurora kinase B/Inner centromere protein, sequence (Q9NQS7 whole entry, further chain): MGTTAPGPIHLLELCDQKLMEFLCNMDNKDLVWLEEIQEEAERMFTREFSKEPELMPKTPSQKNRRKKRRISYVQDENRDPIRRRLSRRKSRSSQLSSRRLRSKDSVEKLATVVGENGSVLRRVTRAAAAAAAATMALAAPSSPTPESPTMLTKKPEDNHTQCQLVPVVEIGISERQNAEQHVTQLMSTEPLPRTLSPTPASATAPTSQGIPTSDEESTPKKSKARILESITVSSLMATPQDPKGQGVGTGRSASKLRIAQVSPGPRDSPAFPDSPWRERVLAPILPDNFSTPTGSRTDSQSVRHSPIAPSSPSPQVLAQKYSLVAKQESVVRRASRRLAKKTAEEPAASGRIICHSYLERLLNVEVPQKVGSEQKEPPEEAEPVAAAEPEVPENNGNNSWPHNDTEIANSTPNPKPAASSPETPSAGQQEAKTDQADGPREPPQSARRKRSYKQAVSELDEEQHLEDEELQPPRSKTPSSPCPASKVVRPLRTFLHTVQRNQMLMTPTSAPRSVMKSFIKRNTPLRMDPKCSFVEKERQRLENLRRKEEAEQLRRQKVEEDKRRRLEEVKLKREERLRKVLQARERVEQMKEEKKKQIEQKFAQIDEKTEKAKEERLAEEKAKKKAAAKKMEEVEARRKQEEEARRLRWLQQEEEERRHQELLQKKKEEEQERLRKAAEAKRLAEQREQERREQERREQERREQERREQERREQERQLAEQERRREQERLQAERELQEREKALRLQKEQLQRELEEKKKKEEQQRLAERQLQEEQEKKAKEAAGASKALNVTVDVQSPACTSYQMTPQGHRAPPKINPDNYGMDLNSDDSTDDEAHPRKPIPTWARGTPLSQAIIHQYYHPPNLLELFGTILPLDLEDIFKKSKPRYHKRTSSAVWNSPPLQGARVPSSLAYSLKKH

NCI-H460 [23] = experiment: Induction of apoptosis in human NCI-H460 cells assessed as early apoptotic cells at 10 uM after 48 hrs by annexin V-FITC/propidium iodide staining based flow cytometry (reference value: 0.11%); type: functional
Mus musculus = experiment: Downregulation of phosphorylated Rb level in tumor of Balb/c mouse implanted with mouse Fluc-labeled 4T1 cells at 90 to 130 mg/kg, po administered via gavage daily for 18 days by immunohistochemical analysis; type: functional, organism-based
How it was run: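 4T1 cells were labeled with firefly luciferase by lentiviral transduction and implanted orthotopically into the mammary fat pads of 6−8-week-old female BALB/c mice. Dosing by oral gavage began once tumors averaged 100 mm3, at 90 and 130 mg/kg. p-Rb in tumors was assessed by immunohistochemistry.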

HepG2 [24] = experiment: Induction of apoptosis in human HepG2 cells assessed as late apoptotic cells at 5 uM after 48 hrs by annexin V-FITC/propidium iodide staining based flow cytometry (reference value: 0.64%); type: functional
NCI-H460 [25] = experiment: Induction of apoptosis in human NCI-H460 cells assessed as necrotic cells at 5 uM after 48 hrs by annexin V-FITC/propidium iodide staining based flow cytometry (reference value: 1.34%); type: functional
HepG2 [26] = experiment: Induction of apoptosis in human HepG2 cells assessed as late apoptotic cells at 1 uM after 48 hrs by annexin V-FITC/propidium iodide staining based flow cytometry (reference value: 0.64%); type: functional
[27] = Tmax in Sprague-Dawley rat at 20 mg/kg, po administered as single dose by HPLC analysis; type: ADME, organism-based; settings: in vivo

With `CN(C)C(=O)c1cc2cnc(Nc3ccc(NC(=O)CCCCCCC(=O)NO)cc3)nc2n1C1CCCC1` the Activity (A549 [1]) was “Active”, the Activity (Hep 3B2 [2]) was 85.8% and the Activity (NCI-H460 [3]) was 88.9%. For the same molecule, the Activity (T47D [4]) was “Dose-dependent effect”, the Activity (MDA-MB-231 [5]) was “Active” and the Activity (T47D [6]) was 76.5%. For the same molecule, the Activity (A549 [7]) was 59.8%, the Activity (MDA-MB-231 [8]) was 2.57% and the Activity (HepG2 [9]) was 6.13%. For the same molecule, the inhibition (Histone deacetylase 1 [10]) was “Active”, the Activity (NCI-H460 [11]) was 0.28% and the inhibition (Histone deacetylase 1 [12]) was “Active”. The Activity (MDA-MB-231 [13]) was 5.09%, the Activity (A549 [14]) was “Active” and the Activity (T47D [15]) was 43.2%. For the same molecule, the Activity (HepG2 [16]) was “Active”, the Activity (NCI-H460 [17]) was “Active” and the Activity (MDA-MB-231 [18]) was “Active”. The inhibition (CDK4/CDK9 (Homo sapiens)) was “Active”, the IC50 (Aurora kinase A) was 12 nM and the logD [19] was 2.02. It also gave an Activity (Hep 3B2 [20]) of 8.15%, an Activity (HepG2 [21]) of 9.32% and an IC50 [22] of 19 nM. For the same molecule, the Activity (NCI-H460 [23]) was 3.95%, the Activity (Mus musculus) was “Active” and the Activity (HepG2 [24]) was 11.1%. It also gave an Activity (NCI-H460 [25]) of 3.88%, an Activity (HepG2 [26]) of 6.07% and a Tmax [27] of 1.8 h.
